Measured values taken from ChEMBL document CHEMBL4033712, “Synthesis and biological evaluation of new C-12(α/β)-(N-) sulfamoyl-phenylamino-14-deoxy-andrographolide derivatives as potent anti-cancer agents” (Bioorg Med Chem Lett, 2017).

Experiments:
Type in all cases: functional
[1] = system: HOP-92; experiment: Anticancer activity against human HOP92 cells assessed as cell growth at 10 uM after 48 hrs by sulforhodamine B assay relative to control; details: HOP-92, 48 h, read-out: Activity
Procedure, shortened: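 Single-dose NCI-60 panel screen: compound added at 10 µM and the culture incubated 48 h. The end point was read by protein staining with sulforhodamine B. The value is percent growth of treated cells relative to untreated control cells, reported as a mean graph across the panel.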

[2] = system: CCRF-CEM; experiment: Growth inhibition of human CCRF-CEM cells incubated for 48 hrs by sulforhodamine B assay
Procedure, shortened: (§1)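 NCI-60 five-dose screen at 0.01, 0.1, 1, 10 and 100 µM, 48 h incubation, sulforhodamine B end point. GI50 (50% decrease in net growth), TGI (total growth inhibition) and LC50 (net 50% loss of initial cells) taken from log concentration versus % growth inhibition curves.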

[3] = system: SF-295; experiment: Growth inhibition of human SF295 cells incubated for 48 hrs by sulforhodamine B assay; details: SF-295, 48 h
Procedure, shortened: (§2)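 NCI 60 human tumour cell line panel, five-dose study at 0.01, 0.1, 1, 10 and 100 µM, 48 h incubation. Sulforhodamine B protein-binding dye end point. GI50 (50% decrease in net cell growth), TGI (total growth inhibition) and LC50 (net 50% loss of initial cells) read from log concentration versus % growth inhibition curves.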

[4] = system: UACC-62; experiment: Growth inhibition of human UACC62 cells incubated for 48 hrs by sulforhodamine B assay; details: UACC-62, 48 h; procedure, shortened: as §2
[5] = system: A549; experiment: Growth inhibition of human A549/ATCC cells incubated for 48 hrs by sulforhodamine B assay; details: A549, 48 h; procedure, shortened: as §1
[6] = system: KM12; experiment: Growth inhibition of human KM12 cells incubated for 48 hrs by sulforhodamine B assay; details: KM12, 48 h; procedure, shortened: as §1
[7] = system: TK-10; experiment: Growth inhibition of human TK10 cells incubated for 48 hrs by sulforhodamine B assay; details: TK-10, 48 h; procedure, shortened: as §2
[8] = system: NCI-H226; experiment: Growth inhibition of human NCI-H226 cells incubated for 48 hrs by sulforhodamine B assay; details: NCI-H226, 48 h; procedure, shortened: as §1
[9] = system: MDA-MB-468; experiment: Growth inhibition of human MDA-MB-468 cells incubated for 48 hrs by sulforhodamine B assay; details: MDA-MB-468, 48 h; procedure, shortened: as §1
[10] = system: NCI/ADR-RES; experiment: Growth inhibition of human NCI/ADR-RES cells incubated for 48 hrs by sulforhodamine B assay; procedure, shortened: as §1
[11] = system: SK-OV-3; experiment: Growth inhibition of human SKOV3 cells incubated for 48 hrs by sulforhodamine B assay; details: SK-OV-3, 48 h; procedure, shortened: as §2
[12] = system: NCI-H23; experiment: Growth inhibition of human NCI-H23 cells incubated for 48 hrs by sulforhodamine B assay; details: NCI-H23, 48 h; procedure, shortened: as §1
[13] = system: CAKI-1; experiment: Growth inhibition of human Caki1 cells incubated for 48 hrs by sulforhodamine B assay; details: CAKI-1, 48 h; procedure, shortened: as §1
[14] = system: NCI-H460; experiment: Growth inhibition of human NCI-H460 cells incubated for 48 hrs by sulforhodamine B assay; details: NCI-H460, 48 h; procedure, shortened: as §1
[15] = system: HL-60(TB); experiment: Growth inhibition of human HL-60(TB) cells incubated for 48 hrs by sulforhodamine B assay; details: HL-60, 48 h
Procedure, shortened: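 NCI-60 five-dose screen at 0.01, 0.1, 1, 10 and 100 µM for 48 h, sulforhodamine B read-out. GI50 taken from log concentration versus % growth inhibition curves as the concentration giving 50% decrease in net cell growth.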

[16] = system: PC-3; experiment: Growth inhibition of human PC3 cells incubated for 48 hrs by sulforhodamine B assay; details: PC-3, 48 h; procedure, shortened: as §1
[17] = system: MOLT-4; experiment: Growth inhibition of human MOLT4 cells incubated for 48 hrs by sulforhodamine B assay; details: MOLT-4, 48 h; procedure, shortened: as §1
[18] = system: UACC-257; experiment: Growth inhibition of human UACC257 cells incubated for 48 hrs by sulforhodamine B assay; details: UACC-257, 48 h; procedure, shortened: as §2
[19] = system: SN12C; experiment: Growth inhibition of human SN12C cells incubated for 48 hrs by sulforhodamine B assay; procedure, shortened: as §2
[20] = system: SR; experiment: Growth inhibition of human SR cells incubated for 48 hrs by sulforhodamine B assay; procedure, shortened: as §2
[21] = system: HOP-62; experiment: Growth inhibition of human HOP62 cells incubated for 48 hrs by sulforhodamine B assay; details: HOP-62, 48 h; procedure, shortened: as §1
[22] = system: EKVX; experiment: Growth inhibition of human EKVX cells incubated for 48 hrs by sulforhodamine B assay; procedure, shortened: as §1
[23] = system: MDA-MB-435; experiment: Growth inhibition of human MDA-MB-435 cells incubated for 48 hrs by sulforhodamine B assay; details: MDA-MB-435, 48 h; procedure, shortened: as §1
[24] = system: HCT-15; experiment: Growth inhibition of human HCT15 cells incubated for 48 hrs by sulforhodamine B assay; details: HCT-15, 48 h; procedure, shortened: as §1
[25] = system: DU-145; experiment: Growth inhibition of human DU145 cells incubated for 48 hrs by sulforhodamine B assay; details: DU-145, 48 h; procedure, shortened: as §1
[26] = system: MDA-MB-231; experiment: Growth inhibition of human MDA-MB-231 cells incubated for 48 hrs by sulforhodamine B assay; details: MDA-MB-231, 48 h; procedure, shortened: as §1
[27] = read-out: LC50 (the source's name)

Molecule `C=C1CC[C@@H]2[C@](C)(COC(C)=O)[C@H](OC(C)=O)CC[C@@]2(C)[C@H]1CC(Nc1ccc(S(=O)(=O)Nc2nc(C)cc(C)n2)cc1)C1=CCOC1=O` (stereo partly specified) has a growth at 10 µM [1] of 90.1%.

`C=C1CC[C@@H]2[C@](C)(COC(C)=O)[C@H](OC(C)=O)CC[C@@]2(C)[C@H]1CC(Nc1ccc(S(=O)(=O)Nc2ccc(Cl)nn2)cc1)C1=CCOC1=O` (stereo partly specified) gave a GI50 [2] of 0.46 µM, a TGI [2] of 2.6 µM and a CC50 [2, 27] of over 100 µM. The GI50 [3] was 3.28 µM, the TGI [3] was 12.6 µM and the CC50 [3, 27] was 35.6 µM. It also gave a GI50 [4] of 1.49 µM, a TGI [4] of 3.86 µM and a CC50 [4, 27] of 10 µM. For the same molecule, the GI50 [5] was 2.96 µM, the TGI [5] was 10.7 µM and the CC50 [5, 27] was 40.9 µM. It also gave a GI50 [6] of 1.7 µM, a TGI [6] of 3.49 µM and a CC50 [6, 27] of 7.16 µM. It also gave a GI50 [7] of 2.13 µM, a TGI [7] of 4.19 µM and a CC50 [7, 27] of 8.25 µM. For the same molecule, the GI50 [8] was 1.67 µM, the TGI [8] was 3.3 µM and the GI50 [9] was 1.32 µM. It also gave a TGI [9] of 3.37 µM, a CC50 [9, 27] of 8.62 µM and a GI50 [10] of 1.87 µM. It also gave an LC50 (concentration giving net 50% loss of initial cells) [10] of over 100 µM, a TGI [10] of 6.2 µM and a GI50 [11] of 4.05 µM. It also gave a TGI [11] of 12.3 µM, a CC50 [11, 27] of 35 µM and a GI50 [12] of 2.06 µM. For the same molecule, the TGI [12] was 5.35 µM, the CC50 [12, 27] was 43.2 µM and the GI50 [13] was 2.28 µM. The TGI [13] was 100 µM, the CC50 [13, 27] was 31.7 µM and the GI50 [14] was 2.03 µM. For the same molecule, the TGI [14] was 4.31 µM, the CC50 [14, 27] was 9.15 µM and the GI50 [15] was 1.32 µM. It also gave a TGI [15] of 4.44 µM, a CC50 [15, 27] of over 100 µM and a GI50 [16] of 2.24 µM. It also gave a TGI [16] of 5.25 µM, a CC50 [16, 27] of 15.8 µM and a GI50 [17] of 1.96 µM. It also gave a TGI [17] of over 100 µM, a CC50 [17, 27] of over 100 µM and a GI50 [18] of 1.67 µM. It also gave a TGI [18] of 3.89 µM, a CC50 [18, 27] of 9.03 µM and a GI50 [19] of 1.25 µM. The TGI [19] was 3.66 µM, the CC50 [19, 27] was 12.7 µM and the growth at 10 µM [1] was 69.8%. It also gave a GI50 [20] of 1.35 µM, a TGI [20] of 8.1 µM and a CC50 [20, 27] of over 100 µM. For the same molecule, the GI50 [21] was 1.46 µM, the TGI [21] was 2.99 µM and the CC50 [21, 27] was 6.12 µM. For the same molecule, the GI50 [22] was 4.53 µM, the TGI [22] was 17 µM and the CC50 [22, 27] was 41.3 µM. For the same molecule, the GI50 [23] was 1.4 µM, the TGI [23] was 3.17 µM and the CC50 [23, 27] was 7.16 µM. The GI50 [24] was 0.88 µM, the TGI [24] was 2.3 µM and the CC50 [24, 27] was 5.51 µM. For the same molecule, the GI50 [25] was 1.7 µM, the TGI [25] was 3.45 µM and the CC50 [25, 27] was 7.02 µM. The GI50 [26] was 1.9 µM, the LC50 (concentration giving net 50% loss of initial cells) [26] was 8.27 µM and the TGI [26] was 3.96 µM.
